Converted amounts (≈) assume the structure as drawn.
Legend:
S. aureus BAA39 (MRSA) = experiment: MIC against multidrug-resistant strain; assay type: cell-based; details: Staphylococcus aureus
Summary of the method: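 Broth microdilution in non-cation-adjusted Mueller-Hinton broth. Bacteria were subcultured to OD 0.2–0.3 (about 10^8 CFU/mL) and diluted to give about 10^5 CFU/mL in wells. The test compound stock was in DI water, serially diluted twofold to final 512–1 µg/mL. Plates were incubated at 37 °C for 18–20 h and read at OD600.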

S. aureus USA300 (MRSA) = experiment: MIC against multidrug-resistant strain; assay type: cell-based; details: Staphylococcus aureus
Summary of the method: (§1)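 Broth microdilution in non-cation-adjusted Mueller-Hinton broth. Bacteria were subcultured to OD 0.2–0.3 (about 10^8 CFU/mL), then diluted to about 10^5 CFU/mL final. Test compound stock was in DI water. Twofold dilutions gave 512 to 1 µg/mL final. Plates were incubated 18-20 h at 37 °C and read at OD600.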

S. aureus USA300 (LAC) = experiment: MIC against multidrug-resistant strain; assay type: cell-based; details: Staphylococcus aureus
Summary of the method: as §1

P. aeruginosa PAO1 [1] = experiment: Resistance frequency determination; assay type: cell-based; details: 10× MIC
K. pneumoniae KPNR [2] = experiment: MIC against multidrug-resistant strain; assay type: cell-based; details: Klebsiella pneumoniae
P. aeruginosa BAA-2797 [3] = experiment: Murine systemic; assay type: in vivo, balb/c mice; details: P. aeruginosa BAA-2797 peritonitis; single dose 10 mg/kg i.p. at 2 h; n = 6
Summary of the method: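 Female BALB/c mice, 7–8 weeks, were infected i.p. with P. aeruginosa BAA-2797 (10^6 CFU/mL) in PBS containing 5% mucin. At 2 h post-infection they received a single i.p. dose of PBS, test compound (10 mg/kg) or imipenem (10 mg/kg), n = 6. Survival was monitored for up to 7 days.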

P. aeruginosa PAO1 [4] = experiment: Murine lung infection model; assay type: in vivo, balb/c mice; details: 10 mg/kg intranasal at 2, 8, 26 h
Summary of the method: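 Infection was intranasal with P. aeruginosa PAO1 (10^4 CFU/mL inoculum). PBS, test compound or imipenem was given intranasally at 10 mg/kg at 2, 8 and 26 h post-infection (n = 6). Lungs were homogenised at 38 h for CFU. Survival was followed for up to 7 days.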

K. pneumoniae KPNR [5] = experiment: Murine neutropenic thigh infection model; assay type: in vivo, balb/c mice; details: 2 doses of 15 mg/kg s.c. at 2, 6 h, 26 h
Summary of the method: (§2)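 Infection was intramuscular into the right thigh: P. aeruginosa BAA-2797 at 10^5, K. pneumoniae KPNR at 10^6, or MRSA at 10^5 CFU/mL. PBS, test compound or imipenem was given s.c. at 15 mg/kg at 2 and 6 h (n = 6). Thighs were homogenised at 26 h for CFU.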

P. aeruginosa BAA-2797 [6] = experiment: Murine neutropenic thigh infection model; assay type: in vivo, balb/c mice; details: 2 doses of 15 mg/kg s.c. at 2, 6 h, 26 h
Summary of the method: as §2

[7] = conventional antibiotics, literature values; cited from earlier work
MRSA = experiment: Murine neutropenic thigh infection model; assay type: in vivo, balb/c mice; details: 2 doses of 15 mg/kg s.c. at 2, 6 h, 26 h
Summary of the method: as §2

Compound	MIC (S. aureus BAA39 (MRSA)) [mg/L]	MIC (S. aureus USA300 (MRSA)) [mg/L]	MIC (S. aureus USA300 (LAC)) [mg/L]	selection of resistant escape mutants (P. aeruginosa PAO1 [1])	MIC (K. pneumoniae KPNR [2]) [mg/L]	survival (mice rescued) (P. aeruginosa BAA-2797 [3])	reduction of bacterial burden in lung tissues (P. aeruginosa PAO1 [4]; P. aeruginosa PAO1, 38 h) [log10]	survival (mice rescued) (P. aeruginosa PAO1 [4]; P. aeruginosa PAO1 lung infection, n = 6)	CFU reduction in thigh vs PBS (-) (K. pneumoniae KPNR [5]) [log10]	CFU reduction in thigh vs PBS (-) (P. aeruginosa BAA-2797 [6]) [log10]	half-life (T1/2) [7] [min]	CFU reduction in thigh vs PBS (-) (MRSA) [log10]
O=C(O)c1cn(C2CC2)c2cc(N3CCNCC3)c(F)cc2c1=O [CIP, ciprofloxacin]	4 (≈ 12.1 µM)	< 1	8 (≈ 24.1 µM)	–	–	–	–	–	–	–	–	–
C[C@@H](O)[C@H]1C(=O)N2C(C(=O)O)=C(SCCN=CN)C[C@H]12 [IMP, imipenem]	< 1	< 1	< 1	resistant strains developed	4 (≈ 13.4 µM)	succumbed to the infection	4.7	5 out of 6	1.4	0.1	12	–
CN[C@H](CC(C)C)C(=O)N[C@H]1C(=O)N[C@@H](CC(N)=O)C(=O)N[C@H]2C(=O)N[C@H]3C(=O)N[C@H](C(=O)N[C@H](C(=O)O)c4cc(O)cc(O)c4-c4cc3ccc4O)[C@H](O)c3ccc(c(Cl)c3)Oc3cc2cc(c3O[C@@H]2O[C@H](CO)[C@@H](O)[C@H](O)[C@H]2O[C@H]2C[C@](C)(N)[C@H](O)[C@H](C)O2)Oc2ccc(cc2Cl)[C@H]1O [VAN, vancomycin]	1 (≈ 0.69 µM)	< 1	< 1	–	–	–	–	–	–	–	–	2.3
C[C@@H](O)[C@H]1C(=O)N2C(C(=O)O)=C(S[C@@H]3CN[C@H](C(=O)N(C)C)C3)[C@H](C)[C@H]12 [meropenem]	–	–	–	–	–	–	–	–	–	–	6	–
